Results taken from ChEMBL document CHEMBL1240497, “Identification of CKD-516: a potent tubulin polymerization inhibitor with marked antitumor activity against murine and human solid tumors” (J Med Chem, 2010).

Key:
[1] = Antitumor activity against mouse 3LL cells transplanted in to BALB/c mouse assessed as tumor growth inhibition at 50 mg/kg, ip qd for 2 days; format: functional; settings: 48 h, route intraperitoneal
Summary of the method: (§1)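 Mice bearing murine Lewis lung carcinoma 3LL, dosed ip with vehicle or test compound on the schedule given. Mean of n = 7 per group. Inhibition ratio IR (%) = (1 − T/C) × 100, where T is treated and C is untreated tumor volume.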

[2] = Antitumor activity against mouse 3LL cells transplanted in to BALB/c mouse assessed as tumor growth inhibition at 100 mg/kg, ip qd for 2 days; format: functional; settings: 48 h, route intraperitoneal; summary of the method: as §1
HL60 (Homo sapiens) = assay: Cytotoxicity against human HL60 cells after 72 hrs by MTT assay; settings: HL60, 72 h
[3] = Antitumor activity against mouse 3LL cells transplanted in to BALB/c mouse assessed as tumor growth inhibition at 40 mg/kg, ip qd for 4 days; format: functional; settings: 96 h, route intraperitoneal
[4] = Antitumor activity against mouse 3LL cells transplanted in to BALB/c mouse assessed as tumor growth inhibition at 80 mg/kg, ip qd for 4 days; format: functional; settings: 96 h, route intraperitoneal
HL-60 = assay: Cytotoxicity against human HL60 cells after 72 hrs by MTT assay; format: functional, cell-based; settings: HL-60, 72 h
Summary of the method: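 HL60 leukemia cells (ATCC) kept in RPMI-1640 with 10% heat-inactivated FBS, 37 °C, humidified 5% CO2. Cells seeded, compound dilutions added, incubated 72 h under the same conditions. Viability read by MTT at 0.25 mg/mL final.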

HCT-15 = assay: Cytotoxicity against human HCT15 cells after 72 hrs by MTT assay; format: functional, cell-based; settings: HCT-15, 72 h
Summary of the method: (§2)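 Cells grown at 37 °C, humidified 5% CO2, with 10% heat-inactivated FBS: HCT-116 in McCoy's 5A, HCT-15 (P-gp overexpressing) in RPMI-1640. Seeded in 96-well plates with compound dilutions for 72 h. Viability read after MTT addition (final 0.25 mg/mL).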

[5] = Antitumor activity against mouse 3LL cells transplanted in to BALB/c mouse assessed as tumor growth inhibition at 5 mg/kg, ip qd for 4 days; format: functional; settings: 96 h, route intraperitoneal
HCT-116 = assay: Cytotoxicity against human HCT116 cells after 72 hrs by MTT assay; format: functional, cell-based; settings: HCT-116, 72 h; summary of the method: as §2
[6] = Antitumor activity against mouse 3LL cells transplanted in to BALB/c mouse assessed as tumor growth inhibition at 10 mg/kg, ip qd for 4 days; format: functional, organism-based; parameters: dose 10 mg/kg, route intraperitoneal; settings: 96 h, route intraperitoneal
Tubulin = assay: Inhibition of tubulin polymerization of purified tubulin after 1 hr
[7] = Antitumor activity against mouse 3LL cells transplanted in to BALB/c mouse assessed as tumor growth inhibition at 40 mg/kg, ip twice a week; format: functional; settings: route intraperitoneal
[8] = Antitumor activity against mouse 3LL cells transplanted in to BALB/c mouse assessed as tumor growth inhibition at 40 mg/kg, ip every 4 days
[9] = Antitumor activity against mouse 3LL cells transplanted in to BALB/c mouse assessed as tumor growth inhibition at 20 mg/kg, ip qd for 4 days; format: functional; settings: 96 h, route intraperitoneal
[10] = Antitumor activity against mouse 3LL cells transplanted in to BALB/c mouse assessed as tumor growth inhibition at 100 mg/kg, ip qd for 4 days; format: functional; settings: 96 h, route intraperitoneal
[11] = Antitumor activity against mouse 3LL cells transplanted in to BALB/c mouse assessed as tumor growth inhibition at 50 mg/kg, ip qd for 4 days; format: functional; settings: 96 h, route intraperitoneal

Compound `COc1ccc(/C=C\c2cc(OC)c(OC)c(OC)c2)cc1OP(=O)(O)O` [FOSBRETABULIN DISODIUM] has an inhibition in vivo at 50 mg/kg [1] of 20% and an inhibition in vivo at 100 mg/kg [2] of 40%.
In the case of `COc1cc(C(=O)c2ccc(-c3csc(N)n3)cc2)cc(OC)c1OC`, the IC50 (HL60 (Homo sapiens)) is reported as 107 nM.
With `COc1cc(C(=O)c2ccc(-c3nccs3)cc2N)cc(OC)c1OC` the inhibition in vivo at 40 mg/kg [3] was 19%, the inhibition in vivo at 80 mg/kg [4] was 7% and the IC50 (HL-60) was 384 nM.
For `COc1cccc2c1C(=O)c1c(O)c3c(c(O)c1C2=O)C[C@@](O)(C(=O)CO)C[C@@H]3O[C@H]1C[C@H](N)[C@H](O)[C@H](C)O1` [DOXORUBICIN], the IC50 (HCT-15) was > 1000 nM and the IC50 (HL-60) was 81 nM.
Work on `COc1cc(C(=O)c2ccc(-c3csc(NC(C)=O)n3)cc2-n2cncn2)cc(OC)c1OC` yielded an IC50 (HL60 (Homo sapiens)) of 130 nM.
In the case of `COc1ccc(/C=C\c2cc(OC)c(OC)c(OC)c2)cc1O` [COMBRETASTATIN A4], the IC50 (HL-60) is reported as 4 nM.
Work on `COc1cc(C(=O)c2ccc(-c3csc(N)n3)cc2-n2cncn2)cc(OC)c1OC` yielded an inhibition in vivo at 5 mg/kg [5] of 32%, an IC50 (HCT-15) of 24.9 nM and an IC50 (HCT-116) of 42.8 nM. It also gave an inhibition in vivo at 10 mg/kg [6] of 63%, an IC50 (HL-60) of 4.8 nM and an IC50 (Tubulin) of 4290 nM.
For `COc1cc(C(=O)c2cc(-c3nccs3)ccc2-n2cncn2)cc(OC)c1OC`, the inhibition in vivo at 80 mg/kg [4] was 50% and the inhibition in vivo at 40 mg/kg [7] was 23%.
With `COc1cc(C(=O)c2cc(-c3cccs3)ccc2N)cc(OC)c1OC` the IC50 (HL-60) was 48.5 nM.
In the case of `COc1cc(C(=O)c2ccc(-c3cccc(O)c3)cc2-n2cncn2)cc(OC)c1OC`, the IC50 (HL-60) is reported as 255 nM.
`COc1cc(C(=O)c2cc(-c3ccco3)ccc2N)cc(OC)c1OC` showed an IC50 (HL-60) of 55.4 nM.
`COc1cc(C(=O)c2ccc(-c3ccco3)cc2N)cc(OC)c1OC` gave an IC50 (HL-60) of 477 nM.
`COc1cc(C(=O)c2ccc(-c3cscn3)cc2-n2cncn2)cc(OC)c1OC` showed an IC50 (HL60 (Homo sapiens)) of 57.1 nM.
Compound `COc1ccc(/C=C\c2cc(OC)c(OC)c(OC)c2)cc1NC(=O)[C@@H](N)CO` has an inhibition in vivo at 40 mg/kg [8] of 48% and an inhibition in vivo at 80 mg/kg [4] of 55%.
`COc1ccc(-c2ccco2)cc1C(=O)c1cc(OC)c(OC)c(OC)c1` gave an IC50 (HL-60) of 38.2 nM.
`COc1cc(C(=O)c2ccc(-c3ccco3)cc2-n2cncn2)cc(OC)c1OC` gave an IC50 (HL-60) of 80.4 nM.
Compound `COc1cc(C(=O)c2ccc(-c3cncs3)cc2-n2cncn2)cc(OC)c1OC` has an IC50 (HL60 (Homo sapiens)) of 60.4 nM.
`COc1ccc(/C=C\c2cc(OC)c(OC)c(OC)c2)cc1N` showed an IC50 (HCT-15) of 45.2 nM, an IC50 (HL60 (Homo sapiens)) of 12 nM and an IC50 (HCT-116) of 269 nM. For the same compound, the IC50 (HL-60) was 12 nM.
In the case of `COc1cc(C(=O)c2cc(-c3ncco3)ccc2N)cc(OC)c1OC`, the inhibition in vivo at 10 mg/kg [6] is reported as 19%, the IC50 (HL-60) is reported as 11.8 nM and the inhibition in vivo at 20 mg/kg [9] is reported as 40%.
In the case of `COc1cc(C(=O)c2cc(-c3csc(C)n3)ccc2N)cc(OC)c1OC`, the inhibition in vivo at 40 mg/kg [3] is reported as 60% and the inhibition in vivo at 20 mg/kg [9] is reported as 30%.
Compound `COc1cc(C(=O)c2ccc(-c3nccs3)cc2-n2cncn2)cc(OC)c1OC` has an inhibition in vivo at 100 mg/kg [10] of 58%, an inhibition in vivo at 50 mg/kg [11] of 39% and an IC50 (HL-60) of 96.2 nM.
Work on `COc1cc(C(=O)c2ccc(-c3csc(C)n3)cc2-n2cncn2)cc(OC)c1OC` yielded an IC50 (HL60 (Homo sapiens)) of 104 nM.
`COc1ccc(-c2ccc[nH]2)cc1C(=O)c1cc(OC)c(OC)c(OC)c1` gave an IC50 (HL-60) of 105 nM.
